TRPC6 inh: mouse TRPC6 channel inhibitors, primary screen, cell-based, HEK293, membrane potential dye; ACh-evoked depolarization; hits give low values; B-score at 10 µM; hit rate 1.1% among 310,000;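 active = B-score under library mean minus 3 SD, initial fluorescence not abnormally high, positive integrated signal ratio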;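 note: B-score derived from integrated fluorescence ratio over the kinetic read; more negative B-score means stronger inhibition of depolarization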
Target sequence (Q61143 whole entry, looked up): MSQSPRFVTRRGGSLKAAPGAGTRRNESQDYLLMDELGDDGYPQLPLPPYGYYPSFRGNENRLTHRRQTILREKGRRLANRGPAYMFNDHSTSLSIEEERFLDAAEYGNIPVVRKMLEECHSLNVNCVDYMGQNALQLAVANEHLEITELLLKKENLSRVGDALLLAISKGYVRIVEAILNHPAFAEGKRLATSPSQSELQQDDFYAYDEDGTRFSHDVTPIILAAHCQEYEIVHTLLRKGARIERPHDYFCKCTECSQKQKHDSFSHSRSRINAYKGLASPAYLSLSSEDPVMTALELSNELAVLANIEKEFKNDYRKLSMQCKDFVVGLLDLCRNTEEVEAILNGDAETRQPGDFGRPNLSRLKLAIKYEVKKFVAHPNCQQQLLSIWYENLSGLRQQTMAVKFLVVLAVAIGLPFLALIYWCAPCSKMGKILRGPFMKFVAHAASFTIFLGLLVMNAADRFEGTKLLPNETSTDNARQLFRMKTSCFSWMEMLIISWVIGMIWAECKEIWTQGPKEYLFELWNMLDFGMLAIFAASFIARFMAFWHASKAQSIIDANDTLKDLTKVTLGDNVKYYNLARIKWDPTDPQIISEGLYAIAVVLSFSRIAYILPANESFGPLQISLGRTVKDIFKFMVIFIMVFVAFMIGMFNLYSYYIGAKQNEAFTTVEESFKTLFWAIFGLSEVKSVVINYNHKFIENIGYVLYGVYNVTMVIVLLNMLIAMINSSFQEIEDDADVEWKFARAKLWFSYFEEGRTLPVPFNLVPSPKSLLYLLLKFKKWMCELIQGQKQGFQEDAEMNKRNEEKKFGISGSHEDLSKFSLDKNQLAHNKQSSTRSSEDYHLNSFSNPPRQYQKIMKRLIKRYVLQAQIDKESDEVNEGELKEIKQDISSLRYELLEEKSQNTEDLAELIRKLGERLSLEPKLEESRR
TRPC4 agonist: activators of mouse TRPC4 channel, primary screen, Fluo4 calcium, HEK293 TRPC4beta/mu-opioid cells | Short transient receptor potential channel 4 (Mus musculus), Q9QUQ5 | Fluo4 calcium fluorescence; hits give high values | B-score at 10 µM | hit rate 0.49% among 310,000 | AID 2237, 2010;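 active = B-score above 5 SD of library B-scores, and initial fluorescence ratio not above library mean plus 5 SD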;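 note: positive B-score marks a calcium rise read as TRPC4 activation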
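system = HEK293 cells stably co-expressing mouse TRPC4beta and mu-opioid receptor | schedule = Fluo4 dye loading 45 min at room temperature, 110 s recording | measure = B-scored integrated calcium fluorescence ratio | signal = Fluo4 calcium-sensitive dye fluorescence, kinetic, 1 Hz baseline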
TRPC6 act: mouse TRPC6 channel activators, primary screen, cell-based, HEK293, membrane potential dye; hit rate 0.13% among 310,000; HEK293-TRPC6 membrane potential dye fluorescence; hits give high values; Short transient receptor potential channel 6 (Mus musculus), Q61143; B-score at 10 µM; AID 2550, 2010;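 active = B-score of the integrated fluorescence ratio above library mean plus 3 SD, and starting fluorescence ratio within library mean plus 5 SD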;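 note: higher score means more depolarization so channel activation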
TRPC4 PAM: positive allosteric modulators of TRPC4, primary screen, cell-based, mouse TRPC4beta, HEK293 mu-opioid, Fluo-4 calcium. DAMGO EC20, Fluo-4 Ca2+ flux; hits give high values. AID 2227, 2009. hit rate 0.42% among 310,000. B-score at 10 µM;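 active = B-score of calcium response area above 5 SD of library B-scores, with initial fluorescence ratio within 5 SD of library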;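 note: B-score of integrated fluorescence ratio over time as area under calcium response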
TRPC4 inh: inhibitors of mouse TRPC4 channel, primary screen, Fluo4 calcium, HEK293 TRPC4beta/mu-opioid cells; DAMGO-evoked Fluo4 calcium flux; hits give low values; B-score at 10 µM; hit rate 0.39% among 300,000; AID 2247, 2010;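 active = B-score over 3 SD under the library average, no early fluorescence shift, positive overall ratio signal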
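System: stable TRPC4beta/mu-opioid receptor HEK293 cells; Dosing: single-point compound dosing; Measured by: Fluo4 Ca2+ flux fluorescence; Read-out basis: per-well B score of integrated baseline-normalized Fluo4 ratio.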
TRPC4 spec 2: second check of whether TRPC6 inhibitors also affect mouse TRPC4. shares compounds with TRPC6 inh. HEK293 TRPC4/MOR, membrane potential dye fluorescence; channel activated by saturating DAMGO dose. inhibition, % at 10 µM. hit rate 42% among 920;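 active = compounds whose fluorescence signal differed from control wells by over 3 SD, either direction, in both duplicate plates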
TRPC4 spec: mouse TRPC4 modulation by TRPC6 hits, confirmation, selectivity assay for TRPC6 inhibitor project, cell-based, HEK293 TRPC4/mu-opioid, membrane potential dye; shares compounds with TRPC6 inh; membrane potential fluorescence; activity change, negative = inhibition, % at 10 µM; hit rate 61% among 920;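 active = rise or fall in signal beyond 3 SD of buffer-only wells in both replicate plates, either sign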;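 note: integrated kinetic ratio of fluorescence range over baseline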
HEK293 MPD ctr 2-1: nonspecific membrane potential effects, parental HEK293, confirmation, counter-screen for TRPC6 inhibitor project, cell-based, second counter screen; AID 2779, 2010; signal change vs control, % at 10 µM; parental HEK293 membrane potential dye fluorescence; maximal acetylcholine challenge after compound addition; shares compounds with TRPC6 inh; hit rate 31% among 920;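 active = membrane potential signal moving either way by over 3 SD of the maximum-effect control, in both duplicate plates, meaning non-specific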
HEK293 MPD ctr-1: membrane potential modulation in parental HEK293, confirmation, counter-screen for TRPC6 inhibitor project, cell-based. parental HEK293 membrane potential dye fluorescence. shares compounds with TRPC6 inh. hit rate 60% among 920. membrane potential signal change, % at 10 µM;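 active = membrane potential signal shifting up or down by more than 3 SD of buffer-only wells, on both duplicate plates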
HEK293 MPD ctr-2: parental HEK293 membrane potential modulation, confirmation, counter-screen for TRPC6 modulator project, cell-based | shares compounds with TRPC6 inh | membrane potential dye fluorescence | membrane potential signal change, % at 10 µM | hit rate 51% among 2,400 | AID 488924, 2010;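 active = membrane potential signal moves up or down beyond 5 SD from buffer-only wells, on both duplicate plates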
HEK293 MPD ctr 2-2: second check of TRPC6 modulator effects in parental HEK293 cells; membrane potential dye fluorescence; after compound, maximal acetylcholine stimulation; hit rate 14% among 2,400; shares compounds with TRPC6 inh; AID 488926; inhibition, % at 10 µM;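 active = membrane potential signal drops by more than 5 SD from the mean control signal, in both duplicate plates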;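 note: plate controls were acetylcholine ECmax control wells for no effect and buffer only wells for full effect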
TRPC4/MOR mod: TRPC4 modulation by TRPC6 hit compounds, confirmation, selectivity assay for TRPC6 modulator project, cell-based, HEK293 TRPC4/mu-opioid, membrane potential dye, mouse | shares compounds with TRPC6 inh | membrane potential fluorescence | percent change from control (negative = decrease, positive = increase), % at 10 µM | hit rate 69% among 2,400 | AID 488927, 2010;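 active = membrane potential signal moved up or down beyond 5 SD of buffer control wells, in both duplicate plates, actives on both sides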;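 note: plate controls were assay buffer wells for no effect and DAMGO maximal-effect wells for full effect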
TRPC4 ctr inh 2: second selectivity test of TRPC6 modulators against mouse TRPC4; hit rate 55% among 2,400; HEK293 TRPC4/mu-opioid, membrane potential dye fluorescence; stimulated with maximal-effect DAMGO; shares compounds with TRPC6 inh; inhibition, % at 10 µM;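 active = drop in membrane potential signal beyond 5 SD of the control wells in both duplicate plates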;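 note: TRPC4 counter screen for TRPC6 hits run under conditions tuned for TRPC6 not TRPC4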
TRPC6 inh conf: mouse TRPC6 channel inhibitors, confirmation, HEK293 cells, membrane potential dye, duplicate. shares compounds with TRPC6 inh. ACh-evoked depolarization. inhibition, % at 10 µM. hit rate 43% among 3,300. AID 488960, 2010;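 active = fluorescence ratio falls more than 5 SD below the full-stimulation control mean, in both duplicate runs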;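 note: integrated fluorescence ratio of peak minus minimum over baseline after agonist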
TRPC6 act confirm: mouse TRPC6 channel activators, confirmation, HEK293 cells, membrane potential dye, duplicate; shares compounds with TRPC6 inh; HEK293-TRPC6 membrane potential dye fluorescence, FDSS; activation, % at 10 µM; hit rate 11% among 2,800; AID 488961, 2010;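 active = ratio signal rise beyond 5 SD above unstimulated control wells' mean, seen in both duplicate runs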;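 note: plate controls were buffer EC0 wells for no effect and acetylcholine ECmax response for full effect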
* marks the source's active call; other numbers are inactive results; i = inactive; nt = not tested or not shown. Shown are actives, neighbours in structure and some others; about 2.3% of the full set was active somewhere.

SMILES | TRPC6 inh | TRPC4 agonist | TRPC6 act | TRPC4 PAM | TRPC4 inh | HEK293 MPD ctr-2 | HEK293 MPD ctr 2-2 | TRPC4/MOR mod | TRPC4 ctr inh 2 | TRPC6 inh conf | TRPC6 act confirm | others
CCOC(=O)c1cc(-c2csc(-c3cccc(Cl)c3)n2)on1 | i | i | i | i | i | nt | nt | nt | nt | nt | nt
CC1Cc2ccccc2N1S(=O)(=O)c1cccc(C(=O)N2CCN(c3ncccn3)CC2)c1 (stereo unspecified) | i | i | 21* | i | i | 130%* | i | 86%* | 86%* | nt | 174%*
CC1(C)CC(N=C2C([N+](=O)[O-])=CC=C3C2=NC2(CCCCC2)N3O)CC(C)(C)N1 | -5.2* | i | i | i | i | -130%* | i | -26%* | 30%* | i | i
CC(Nc1nc(-c2ccccc2O)nc2ccccc12)c1ccccc1 (stereo unspecified) | i | i | i | i | i | nt | nt | nt | nt | nt | nt
Cc1ccc(-c2csc(NC(=O)/C=C/c3ccco3)c2C(=O)O)cc1 | -5.2* | i | i | i | i | i | i | i | i | i | i
Cc1c(CCOC(=O)c2ccc([N+](=O)[O-])cc2)sc[n+]1CC(=O)c1ccccc1 | -7.4* | i | i | i | -6* | -262%* | i | -40%* | 36%* | 40%* | i
O=C(Nc1ccc(C2=NCCN2)cc1)c1ccc(C(=O)Nc2ccc(C3=NCCN3)cc2)c(Cl)c1 | i | i | 16* | i | i | 307%* | i | 54%* | i | i | 154%*
CCCC(NC(=O)CCc1c(C)c2cc3c4c(oc3c(C)c2oc1=O)CCCC4)C(=O)O (stereo unspecified) | i | i | i | i | i | nt | nt | nt | nt | nt | nt
COc1ccc(S(=O)(=O)N(C)c2nc3ccccc3n3c(CC(C)C)nnc23)cc1 | i | i | i | i | i | nt | nt | nt | nt | nt | nt
CC(=O)n1nc(-c2cccnc2)nc1NCc1cccs1 | i | i | i | i | i | nt | nt | nt | nt | nt | nt
Cc1ccc(Cn2c(=O)cc(C(=O)O)c3ccccc32)cc1 | i | i | i | i | i | nt | nt | nt | nt | nt | nt
c1ccc(-c2cnnc(N3CCCCC3)n2)cc1 | -6.9* | i | i | i | i | nt | nt | nt | nt | 72%* | nt | TRPC4 spec 2=i;TRPC4 spec=0.7%*;HEK293 MPD ctr 2-1=i;HEK293 MPD ctr-1=i
CN(C)/C=C(\C(=O)c1ccc(F)cc1F)c1nnnn1-c1ccccc1 | i | i | i | i | i | nt | nt | nt | nt | nt | nt
CCN1CCN(c2nc3ccccc3nc2C(C#N)C(=O)OCc2ccccc2)CC1 (stereo unspecified) | -7.3* | i | i | i | i | nt | nt | nt | nt | i | i | TRPC4 spec 2=40%*;TRPC4 spec=-19%*;HEK293 MPD ctr 2-1=i;HEK293 MPD ctr-1=-200%*
COc1cc(/C=N/NC(=O)/C(=C/c2ccccc2)CCO)ccc1O | i | i | i | i | i | nt | nt | nt | nt | nt | nt
COc1ccc(-c2cc(C#N)nc(N3CCN(C)CC3)n2)cc1 | i | i | i | i | i | nt | nt | nt | nt | nt | nt
Cn1c(=O)c2c(O)c(C=Nc3ccc(F)cc3)c(=O)n(C)c2n(C)c1=O | -6.6* | i | i | i | i | -92%* | i | -14%* | i | i | i
O=C(Nc1ccc(O)c2c(=O)cc(-c3ccccc3Cl)oc12)c1ccc(Cl)c(Cl)c1 | i | i | i | i | i | nt | nt | nt | nt | nt | nt
CCC(c1nnnn1CCc1ccccc1)N(Cc1ccco1)Cc1cc2cccc(C)c2[nH]c1=O (stereo unspecified) | i | i | i | 11* | i | nt | nt | nt | nt | nt | nt
CCOC(=O)c1sc(NC(=O)CSc2n[nH]c(-c3ccncc3)n2)c(C#N)c1C | i | i | i | i | i | nt | nt | nt | nt | nt | nt
COCCNC(=S)N1CCOCC1 | i | i | i | i | i | nt | nt | nt | nt | nt | nt
CN(C)C(=O)CN(c1ccc(F)c(Cl)c1)S(C)(=O)=O | i | i | i | i | i | nt | nt | nt | nt | nt | nt
Cc1cc(Nc2ccc3c(c2)OCCO3)c2cc(Cl)ccc2n1 | -5.1* | i | i | i | i | -83%* | i | -16%* | 44%* | i | i
CCOCCCNC(=O)CCCOc1ccccc1 | -5.5* | i | i | i | i | i | i | i | i | i | i
